From ChEMBL document CHEMBL1149231, “2,5-Dihydropyrazolo[4,3-c]pyridin-3-ones: functionally selective benzodiazepine binding site ligands on the GABAA receptor” (Bioorg Med Chem Lett, 2004) come the findings set out here.

Common to all, as to assay type: cell-based
The target of test [1] is T1, GABA-A receptor; alpha-3/beta-3/gamma-2 (Homo sapiens) (UniProt P18507+P28472+P34903). The test can be described thus: Efficacy was determined against Gamma-aminobutyric acid A receptor, alpha 3 expressed in Xenopus oocytes. As to conditions: Oocyte. The method in brief: (§1)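 Cloned human α1β3γ2, α2β3γ2 or α3β3γ2 receptors transiently expressed in Xenopus oocytes; two-electrode voltage clamp; modulation of GABA EC20 current by a single test-compound concentration (nM, given per value); means ± SEM, n = 3-7.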

Test [2] has as its target T2, GABA-A receptor; alpha-1/beta-3/gamma-2 (Homo sapiens, UniProt P14867+P18507+P28472).
T2 sequence (P14867 whole entry): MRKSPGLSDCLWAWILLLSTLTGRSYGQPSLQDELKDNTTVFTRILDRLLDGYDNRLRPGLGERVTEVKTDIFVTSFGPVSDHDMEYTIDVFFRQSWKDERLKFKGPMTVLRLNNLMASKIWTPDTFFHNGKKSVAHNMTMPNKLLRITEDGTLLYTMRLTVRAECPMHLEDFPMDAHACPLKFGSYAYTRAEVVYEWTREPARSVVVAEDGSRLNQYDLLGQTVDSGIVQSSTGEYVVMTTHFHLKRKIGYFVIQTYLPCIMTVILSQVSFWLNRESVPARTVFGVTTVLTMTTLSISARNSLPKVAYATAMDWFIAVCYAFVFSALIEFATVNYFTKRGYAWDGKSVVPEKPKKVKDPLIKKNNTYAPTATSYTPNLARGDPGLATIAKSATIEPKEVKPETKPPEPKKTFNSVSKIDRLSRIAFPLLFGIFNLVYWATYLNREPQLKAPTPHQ
T2 sequence (P18507 whole entry): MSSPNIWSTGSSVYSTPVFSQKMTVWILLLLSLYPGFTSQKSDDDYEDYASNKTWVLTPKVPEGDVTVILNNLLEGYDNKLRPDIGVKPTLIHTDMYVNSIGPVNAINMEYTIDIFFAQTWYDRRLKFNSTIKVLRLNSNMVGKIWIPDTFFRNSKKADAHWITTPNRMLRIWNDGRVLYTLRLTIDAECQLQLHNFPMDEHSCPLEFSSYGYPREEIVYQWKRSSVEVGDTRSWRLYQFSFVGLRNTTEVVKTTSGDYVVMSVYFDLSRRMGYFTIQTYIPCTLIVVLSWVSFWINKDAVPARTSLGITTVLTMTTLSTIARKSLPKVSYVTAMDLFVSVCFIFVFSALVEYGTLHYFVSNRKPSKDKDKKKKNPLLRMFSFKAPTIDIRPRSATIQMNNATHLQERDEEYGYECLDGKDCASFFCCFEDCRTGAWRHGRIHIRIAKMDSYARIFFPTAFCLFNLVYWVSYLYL
T2 sequence (P28472 whole entry): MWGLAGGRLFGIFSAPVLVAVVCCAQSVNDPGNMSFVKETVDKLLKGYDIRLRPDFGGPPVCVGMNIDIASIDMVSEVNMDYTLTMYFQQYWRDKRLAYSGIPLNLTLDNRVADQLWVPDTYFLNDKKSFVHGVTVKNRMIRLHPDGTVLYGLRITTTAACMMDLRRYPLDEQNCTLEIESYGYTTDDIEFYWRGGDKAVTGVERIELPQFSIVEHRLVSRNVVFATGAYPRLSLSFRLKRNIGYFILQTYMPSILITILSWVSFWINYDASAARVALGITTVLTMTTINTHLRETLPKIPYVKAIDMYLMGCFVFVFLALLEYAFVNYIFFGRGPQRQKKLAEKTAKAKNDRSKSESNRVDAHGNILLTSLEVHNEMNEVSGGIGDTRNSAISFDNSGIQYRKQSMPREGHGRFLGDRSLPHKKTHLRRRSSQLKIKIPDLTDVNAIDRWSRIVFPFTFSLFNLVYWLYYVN
In words: In vitro binding affinity against gamma-aminobutyric acid A receptor, alpha 1 expressed in L(tk) cells by displacement of [3H]Ro-151788. The method in brief: (§2)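 Binding to cloned human α1β3γ2, α2β3γ2 or α3β3γ2 receptors stably expressed in L(tk-) cells, measured as displacement of [3H]Ro15-1788; means ± SEM, n = 3-7.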

Test [3] addresses T1, GABA-A receptor; alpha-3/beta-3/gamma-2 (Homo sapiens). In words: Efficacy against human GABA-A receptor alpha-3-beta-3-gamma-2 subunits expressed in L(tk-) cells by whole-cell patch-clamp. The essentials: (§3)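 Whole-cell patch-clamp of L(tk-) cells stably expressing cloned human α1β3γ2, α2β3γ2 or α3β3γ2 receptors; full concentration-effect curves built; means ± SEM, n = 3-7.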

Test [4] has as its target T3, GABA-A receptor; alpha-3/beta-3/gamma-2 (Homo sapiens, UniProt P18507+P28472+P34903).
T3 sequence (P18507 whole entry): T2 sequence (P18507 whole entry)
T3 sequence (P28472 whole entry): T2 sequence (P28472 whole entry)
T3 sequence (P34903 whole entry): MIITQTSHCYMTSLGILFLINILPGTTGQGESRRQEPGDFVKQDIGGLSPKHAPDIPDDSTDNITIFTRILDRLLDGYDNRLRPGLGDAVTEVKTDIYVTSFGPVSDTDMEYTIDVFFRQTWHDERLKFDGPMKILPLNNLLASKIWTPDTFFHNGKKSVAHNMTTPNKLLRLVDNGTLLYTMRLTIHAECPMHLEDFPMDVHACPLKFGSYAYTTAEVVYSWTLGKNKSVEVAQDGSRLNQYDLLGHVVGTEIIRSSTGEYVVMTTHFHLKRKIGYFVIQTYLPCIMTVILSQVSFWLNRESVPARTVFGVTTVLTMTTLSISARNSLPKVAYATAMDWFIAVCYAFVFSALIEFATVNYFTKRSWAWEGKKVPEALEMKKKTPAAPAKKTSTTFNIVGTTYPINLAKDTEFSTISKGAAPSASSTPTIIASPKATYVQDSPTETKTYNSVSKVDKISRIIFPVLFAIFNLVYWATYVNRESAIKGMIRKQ
In words: In vitro binding affinity against Gamma-aminobutyric acid A receptor, alpha 3 expressed in L(tk) cells by displacement of [3H]Ro-151788. The method in brief: as §2

Test [5] addresses T4, GABA-A receptor; alpha-1/beta-3/gamma-2 (Homo sapiens) (UniProt P14867+P18507+P28472). In words: Efficacy was determined against gamma-aminobutyric acid A receptor, alpha 1 expressed in Xenopus oocytes. Particulars: Oocyte. The method in brief: as §1
Test [6] deals with T4, GABA-A receptor; alpha-1/beta-3/gamma-2 (Homo sapiens). In words: Efficacy against human GABA-A receptor alpha-1-beta-3-gamma-2 subunits expressed in L(tk-) cells by whole-cell patch-clamp. The method in brief: as §3
The target of test [7] is T3, GABA-A receptor; alpha-3/beta-3/gamma-2. The test can be described thus: In vitro displacement of [3H]Ro-151788 from human GABA-A receptor alpha-3-beta-3-gamma-2 subunits expressed in L(tk-) cells. The essentials: as §2
Test [8] has as its target T5, GABA-A receptor; alpha-2/beta-3/gamma-2 (Homo sapiens, UniProt P18507+P28472+P47869).
T5 sequence (P18507 whole entry): T2 sequence (P18507 whole entry)
T5 sequence (P28472 whole entry): T2 sequence (P28472 whole entry)
T5 sequence (P47869 whole entry): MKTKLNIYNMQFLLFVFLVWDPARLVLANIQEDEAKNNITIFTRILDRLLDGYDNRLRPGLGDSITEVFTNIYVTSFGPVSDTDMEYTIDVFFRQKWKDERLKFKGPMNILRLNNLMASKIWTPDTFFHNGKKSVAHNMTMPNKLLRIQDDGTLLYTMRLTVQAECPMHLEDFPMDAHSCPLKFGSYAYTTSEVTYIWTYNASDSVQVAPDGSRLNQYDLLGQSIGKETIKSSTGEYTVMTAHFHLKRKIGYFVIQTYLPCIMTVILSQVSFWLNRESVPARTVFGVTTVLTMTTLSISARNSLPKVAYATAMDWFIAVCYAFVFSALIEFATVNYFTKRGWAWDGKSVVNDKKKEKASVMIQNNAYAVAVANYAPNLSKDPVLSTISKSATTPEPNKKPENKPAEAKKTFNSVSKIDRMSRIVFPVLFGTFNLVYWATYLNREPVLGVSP
In words: In vitro displacement of [3H]Ro-151788 from human GABA-A receptor alpha-2-beta-3-gamma-2 subunits expressed in L(tk-) cells. The essentials: as §2

Test [9] has as its target T6, GABA-A receptor; alpha-2/beta-3/gamma-2 (Homo sapiens) (UniProt P18507+P28472+P47869). In words: Efficacy relative to GABA EC20 against human GABA-A receptor alpha-2-beta-3-gamma-2 subunits expressed in Xenopus oocytes. Particulars: Oocyte. The method in brief:
as §1

Test [10] has as its target T6, GABA-A receptor; alpha-2/beta-3/gamma-2 (Homo sapiens). In words: Efficacy against human GABA-A receptor alpha-2-beta-3-gamma-2 subunits expressed in L(tk-) cells by whole-cell patch-clamp. The method in brief:
as §3

As for `Oc1c2cnc3c(c2nn1-c1ccc(OC(F)F)cc1)CCCC3`, the Efficacy in test [1] turned out to be 56%; in [3], 34%; in [5] it was 21%; in test [6], 2%. Moreover, the Ki in [2] was 1 nM; in [4] it was 2.25 nM.
Regarding `Oc1c2cnc3c(c2nn1-c1ccc(OC2CC2)cc1)CCCC3`, the Efficacy was 62% in [1], 54% in [3], 19% in [5] and -4.3% in [6]. Also, the Ki in [2] was 1.13 nM; in test [7], 2.19 nM.
In the case of `Oc1c2c(nn1-c1ccc(Cl)cc1)C1CCCCCC1N=C2` (centres undefined), the Efficacy came out at 87% in [1] and 23% in test [5]. For the same compound, the Ki was determined as 1.06 nM in test [2] and 4.27 nM in [4].
Taken in the same sequence, the figures for `Oc1c2c(nn1-c1ccc(Cl)cc1)C1CCCC1N=C2` (centres undefined) were 51%, 19%, 0.44 nM and 1.12 nM.
For `Oc1c2c(nn1-c1ccc(OC(F)F)cc1)C1CSCCC1N=C2` (centres undefined), in that order: 25%, 9%, 0.38 nM and 0.89 nM.
For `Oc1c2cnc3c(c2nn1-c1ccc(F)cc1)CCCC3`, in that order: 33%, -2%, 0.29 nM and 0.65 nM.
Turning to `O=C(Cc1cccnc1)N1CCC2N=Cc3c(nn(-c4ccc(Cl)cc4)c3O)C2C1` (centres undefined), the Efficacy in test [1] turned out to be 2.3%; in test [5], 49%. Also, the inhibitory constant (Ki) came out at 3.15 nM in test [2] and 5.4 nM in test [4].
Taken in the same sequence, the figures for `Oc1c2cnc3c(c2nn1-c1ccc(OC(F)(F)F)cc1)CCCC3` were 35%, 14%, 7.33 nM and 4.7 nM.
On to `O=c1c2c[nH]c3c(c-2nn1-c1ccc(Cl)cc1)CCCC3`, for which the Efficacy in test [1] is 93%; in test [9], 61%; in [3], 70%; in test [10], 43%; in test [5], 12%; in test [6] it was 17%. Besides, the Ki in test [2] was determined as 0.19 nM; in test [8], 0.77 nM; in [4] it was 1.03 nM.
For the compound `Oc1c2c(nn1-c1ccc(OC(F)F)cc1)C1COCCC1N=C2` (centres undefined), the values for the Efficacy in test [1] and in test [5] were 32% and 11%, respectively. The inhibition constant (Ki) in [2] is 1.55 nM; in test [4], 6.4 nM.
Taken in the same sequence, the figures for `Oc1c2cnc3c(c2nn1-c1ccccn1)CCCC3` were -7%, -39%, 0.57 nM and 1.14 nM.
For `Oc1c2c(nn1-c1ccc(Cl)cc1)C1CN(CC3CC3)CCC1N=C2` (centres undefined), in that order: 123%, 111%, 0.45 nM and 7.45 nM.
Taken in the same sequence, the figures for `Oc1c2cnc3c(c2nn1-c1ccc(OC2CCC2)cc1)CCCC3` were 36%, 49%, 1.3 nM and 2.55 nM.
In the case of `COc1ccc(-n2nc3c4c(ncc3c2O)CCCC4)cc1`, the Efficacy in [1] was 55%; in [5] it was 15%. Also, the inhibitory constant (Ki) in test [2] was 0.31 nM; in test [4], 0.61 nM.
For `Oc1c2c(nn1-c1ccc(Cl)cc1)C1CN(Cc3ccncc3)CCC1N=C2` (centres undefined), in that order: 199%, 131%, 0.18 nM and 0.56 nM.
